The results in this text go back to ChEMBL document CHEMBL2434937, “Monoamine oxidase inhibitory activity of 3,5-biaryl-4,5-dihydro-1H-pyrazole-1-carboxylate derivatives” (Eur J Med Chem, 2013).

Broadly, the inhibition is the percentage by which the read-out fell short of the control.

In assay [1] the target is T1, Amine oxidase [flavin-containing] A (Homo sapiens, UniProt P21397).
T1 sequence (P21397 whole entry): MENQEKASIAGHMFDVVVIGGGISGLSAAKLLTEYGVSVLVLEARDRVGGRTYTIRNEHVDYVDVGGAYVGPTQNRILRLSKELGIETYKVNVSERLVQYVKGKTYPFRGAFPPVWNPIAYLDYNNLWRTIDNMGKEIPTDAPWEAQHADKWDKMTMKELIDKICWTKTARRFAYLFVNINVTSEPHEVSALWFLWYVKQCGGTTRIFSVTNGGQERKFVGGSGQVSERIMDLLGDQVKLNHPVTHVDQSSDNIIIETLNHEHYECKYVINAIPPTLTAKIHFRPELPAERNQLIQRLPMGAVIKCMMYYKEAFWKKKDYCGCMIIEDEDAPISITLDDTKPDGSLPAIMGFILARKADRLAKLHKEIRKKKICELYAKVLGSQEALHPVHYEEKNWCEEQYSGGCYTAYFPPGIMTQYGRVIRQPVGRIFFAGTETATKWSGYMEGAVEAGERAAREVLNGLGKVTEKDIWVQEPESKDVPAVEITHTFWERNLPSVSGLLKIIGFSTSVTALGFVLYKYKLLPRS
Nature of the assay: Reversible inhibition of human recombinant MAO-A expressed in baculovirus infected […] insect cells at 300 nM incubated for 1 hr followed by compound washout by centrifugation-ultrafiltration method. The method in brief:
(§1)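 Recombinant hMAO-A (baculovirus-infected BTI insect cells) preincubated with a single inhibitor concentration in 0.05 M sodium phosphate, pH 7.4, 1 h at 37°C. One aliquot kept at 4°C unwashed. Remainder ultrafiltered (30 kDa membrane, 9000x g, 20 min, 4°C), resuspended and spun twice more. Activity by Amplex Red/HRP H2O2 fluorescence. Percent inhibition vs vehicle controls, with and without washing.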

The target of assay [2] is T1, Amine oxidase [flavin-containing] A. Kind of assay: Reversible inhibition of human recombinant MAO-A expressed in baculovirus infected […] insect cells at 300 nM after 1 hr by centrifugation-ultrafiltration method. The procedure, abridged: as §1

Take `O=C(NCCN1CCOCC1)c1ccc(Cl)cc1` [MOCLOBEMIDE]: the inhibition at 0.3 µM stood at 9.56% in assay [1] and 89% in assay [2].
